ChEMBL document CHEMBL1146104, “Synthesis and transdermal penetration-enhancing activity of carbonic and carbamic acid esters--comparison with transkarbam 12” (Bioorg Med Chem Lett, 2006)

Columns and labels:
Assay type in all cases: ADME, organism-based
Details in all cases: pig
[1] = organism: Sus scrofa; assay: Enhancement of theophylline transdermal penetration through porcine ear skin using Franz diffusion cell in water medium relative to control
Summary of the method: (§1)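 Theophylline permeation from donor samples with and without enhancer (control lacks enhancer); acceptor-phase theophylline quantified by HPLC. Cumulative amounts (μg/cm2) plotted against time to derive flux (μg/cm2/h). Value is the enhancement ratio: flux with enhancer divided by flux of control. Significance p < 0.05 versus control.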

[2] = organism: Sus scrofa; assay: Enhancement of theophylline transdermal penetration through porcine ear skin using Franz diffusion cell in propylene glycol/water medium relative to control; summary of the method: as §1
[3] = organism: Sus scrofa; assay: Enhancement of theophylline transdermal penetration through porcine ear skin using Franz diffusion cell in isopropylmyristate medium relative to control; summary of the method: as §1

Row | SMILES | Ratio [1] | Ratio [2] | Ratio [3]
1 | CCCCCCCCCCCCOC(=O)CCCCCNC(=O)OCCCCCC(=O)OCCCCCCCCCCCC | 2.27 | 2.63 | 1.29
2 | CCCCCCCCCCCCNC(=O)CCCCCOC(=O)OCCCCCC(=O)NCCCCCCCCCCCC | 0.91 | 3.29 | 1.23
3 | CCCCCCCCCCNC(=O)CCCCCOC(=O)OCC | 3.37 | 1.36 | 1.75
4 | CCCCCCCCCCCCOC(=O)CCCCCOC(=O)OCCCCCC(=O)OCCCCCCCCCCCC | 1.76 | 3.7 | 1.39
5 | CCCCCCCCCCCCOC(=O)CCCCCOC(=O)OCC | 2.4 | 2.13 | 1.07
6 | CCCCCCCCCCCCOC(=O)CCCCCCOC(=O)NCCCCCC(=O)OCCCCCCCCCCCC | 1.22 | 1.02 | 1.07
7 | CCCCCCCCCCCCOC(=O)CCCCCNC(=O)OCC | 1.83 | 1.52 | 1.01
8 | CCCCCCCCCCCCOC(=O)CCCCCCOC(=O)OCCCCCC(=O)OCCCCCCCCCCCC | 0.8 | 1.24 | 1.49
9 | CCCCCCCCCCCCOC(=O)CCCCCN.CCCCCCCCCCCCOC(=O)CCCCCNC(=O)O [TRANSKARBAM 12] | 1.9 | 22.8 | 6.56

Further lines, results first:

Row | Ratio [1] | Ratio [2] | Ratio [3] | SMILES
10 | 1.7 | 1.11 | 1.15 | CCCCCCCCCCCCNC(=O)CCC(C)OC(=O)OCCCCCCCCCCCC (configuration not stated)
11 | 1.48 | 1.45 | 1.77 | CCCCCCCCCCCCNC(=O)CCC(C)OC(=O)OCC (configuration not stated)
12 | 2.49 | 1.13 | 1.29 | CCCCCCCCCCCCOC(=O)CCCCCOC(=O)OCCCCCCCCCCCC
13 | 1.13 | 2.66 | 1.48 | CCCCCCCCCCCCOC(=O)OCCCCCC(=O)NCCCCCCCCCC
14 | 0.77 | 0.47 | 0.57 | CCCCCCCCCCCCOC(=O)CCCCCNC(=O)OCCCCCCCCCCCC
